Source: ChEMBL document CHEMBL1141851, “Two bioactive pentacyclic triterpene esters from the root bark of Hibiscus syriacus” (J Nat Prod, 1999)
In brackets after ≈: the same amount, converted by molar mass.

Legend:
[1] = system: MCF7; assay: Cytotoxicity against human MCF7 cells; format: functional; settings: read-out: ED50 (the source's name)
[2] = system: Liver microsomes; assay: Antioxidant activity in rat liver microsomes assessed as inhibition of lipid peroxidation by TBARS assay; format: functional, Microsome
Procedure, shortened: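 Rat liver microsomal suspension ([…]) mixed with 0.2 mM ascorbic acid. Peroxidation was started by adding 100 µM FeSO4·7H2O. Thiobarbituric acid reactive products were read at 532 nm to measure inhibition of lipid peroxidation. The method was adapted with minor modification from an earlier one.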

[3] = system: NCI-H23; assay: Cytotoxicity against human NCI-H23 cells; format: functional; settings: read-out: ED50 (the source's name)
[4] = system: UACC-62; assay: Cytotoxicity against human UACC-62 cells; format: functional; settings: read-out: ED50 (the source's name)
[5] = system: HCT-15; assay: Cytotoxicity against human HCT-15 cells; format: functional; settings: read-out: ED50 (the source's name)
[6] = system: SF-539; assay: Cytotoxicity against human SF-539 cells; format: functional; settings: read-out: ED50 (the source's name)
[7] = system: PC-3; assay: Cytotoxicity against human PC-3 cells; format: functional; settings: read-out: ED50 (the source's name)
[8] = system: SW-620; assay: Cytotoxicity against human SW620 cells; format: functional; settings: read-out: ED50 (the source's name)
[9] = system: ACHN; assay: Cytotoxicity against human ACHN cells; format: functional; settings: read-out: ED50 (the source's name)
[10] = system: UO-31; assay: Cytotoxicity against human UO-31 cells; format: functional; settings: read-out: ED50 (the source's name)

IC50 [2] [µg/mL] | Compound | EC50 [1] [µg/mL] | EC50 [3] [µg/mL] | EC50 [4] [µg/mL] | EC50 [5] [µg/mL] | EC50 [6] [µg/mL] | EC50 [7] [µg/mL] | EC50 [8] [µg/mL] | EC50 [9] [µg/mL] | EC50 [10] [µg/mL]
2.3 (≈ 3.7 µM) | CC1(C)CC[C@]2(CO)CC[C@]3(C)C(=CC[C@@H]4[C@@]5(C)CC[C@H](O)[C@@](C)(COC(=O)/C=C/c6ccc(O)c(O)c6)[C@@H]5CC[C@]43C)[C@@H]2C1 | 2.2 (≈ 3.54 µM) | 2.8 (≈ 4.51 µM) | 3.9 (≈ 6.28 µM) | 0.8 (≈ 1.29 µM) | 1.4 (≈ 2.25 µM) | 1.6 (≈ 2.58 µM) | 1.1 (≈ 1.77 µM) | 1.2 (≈ 1.93 µM) | 2 (≈ 3.22 µM)
1.1 (≈ 1.77 µM) | CC1(C)CC[C@]2(CO)CC[C@]3(C)C(=CC[C@@H]4[C@@]5(C)CC[C@H](OC(=O)/C=C/c6ccc(O)c(O)c6)[C@@](C)(CO)[C@@H]5CC[C@]43C)[C@@H]2C1 | 1.8 (≈ 2.9 µM) | 1.7 (≈ 2.74 µM) | 2.3 (≈ 3.7 µM) | 1.3 (≈ 2.09 µM) | 2 (≈ 3.22 µM) | 2.2 (≈ 3.54 µM) | 1 (≈ 1.61 µM) | 2.1 (≈ 3.38 µM) | 1.7 (≈ 2.74 µM)
 | COc1cccc2c1C(=O)c1c(O)c3c(c(O)c1C2=O)C[C@@](O)(C(=O)CO)C[C@@H]3O[C@H]1C[C@H](N)[C@H](O)[C@H](C)O1 [DOXORUBICIN] | 0.1 (≈ 0.184 µM) | 0.1 (≈ 0.184 µM) | 0.2 (≈ 0.368 µM) | 0.6 (≈ 1.1 µM) | 0.2 (≈ 0.368 µM) | 0.4 (≈ 0.736 µM) | 0.1 (≈ 0.184 µM) | 0.3 (≈ 0.552 µM) | 
1.6 | VITAMIN E |  |  |  |  |  |  |  |  | 
